Drawing on BindingDB's records for PubMed 34730959 (The University of Sydney, 2022), this text covers IC50 for one molecule.

The experiment concerns the target Procathepsin L (Homo sapiens, UniProt P07711). As to the kind of experiment: Inhibition of human recombinant Cathepsin L assessed remaining activity using Z-FR-AMC as substrate incubated for 30 mins by fluorometric assay. The procedure, abridged:
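Recombinant human cathepsins: L, B, V and K at 1.11 nM, S at 4.44 nM. Each was preincubated 30 min at 25 °C with 3333 to 0.006 nM compound. Z-FR-AMC was added at 40 μM final. AMC release rate over 0–30 min was compared with DMSO (ex/em 360/460). IC50 from four technical replicates.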

Chain of Procathepsin L (P07711 whole entry): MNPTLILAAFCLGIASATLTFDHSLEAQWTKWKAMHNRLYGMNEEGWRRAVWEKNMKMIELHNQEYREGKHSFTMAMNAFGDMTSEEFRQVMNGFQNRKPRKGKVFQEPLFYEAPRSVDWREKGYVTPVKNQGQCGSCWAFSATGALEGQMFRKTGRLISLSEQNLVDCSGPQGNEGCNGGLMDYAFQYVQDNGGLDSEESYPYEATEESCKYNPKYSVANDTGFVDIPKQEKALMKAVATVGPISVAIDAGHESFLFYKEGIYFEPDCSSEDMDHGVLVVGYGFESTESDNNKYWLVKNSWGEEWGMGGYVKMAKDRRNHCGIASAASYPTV

A word on the IC50: it is the midpoint of a concentration-inhibition curve. In the case of `COC1=CC(=O)N(C(=O)/C=C/[C@H](C)NC(=O)[C@H](CCc2ccccc2)NC(=O)[C@H](CC2CCCCC2)NC(=O)[C@H](C(C)C)N(C)C)[C@H]1Cc1c[nH]c2ccccc12`, the concentration for half-maximal inhibition (IC50) is 6 pM.
